Runt-CBFb FRET = inhibitors of RUNX1 Runt–CBFb binding, primary screen, biochemical, FRET, Cerulean-Runt, Venus-CBFb, uHTS; inhibition, % at 20 µM; actives 0.46% (n = 220,000); Runt-related transcription factor 1 (Homo sapiens) + Core-binding factor subunit beta …; AID 1496, 2009; Cerulean-Runt/Venus-CBFb FRET ratio 530/480, 1 h;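 active = inhibition over about 50% at 20 µM in the single-dose screen, limit read from the data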;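 note: 0% = DMSO wells and 100% = excess unlabeled CBFb competitor control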
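test system = Cerulean-Runt domain fusion protein, energy donor | probe or stimulus = Venus-CBFb binding partner, 100 nM | incubation = two 1 h room-temperature incubations shielded from light | detection = fluorescence energy transfer, 422 nm excitation, 530/480 nm emission | measure = loss of energy transfer signal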
RanGTP-Impb inh = inhibitors of RanGTP-importin-beta interaction, primary screen, biochemical, FRET, CFP-Ran, YFP-importin-beta, homogeneous; cell-free CFP-Ran/YFP-importin-beta FRET ratio; inhibition, % (concentration not given with the values); actives 1.1% (n = 300,000); AID 2216, 2009;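 active = more than half of the replicate wells show a fall in the fluorescence ratio signal beyond about 16%, limit read from the data, passing the limit was not always enough; inconclusive = exactly half of the replicate wells pass the set limit; inactive = fewer than half of replicates pass the limit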;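 note: 0% = DMSO wells and 100% = Ran loaded with GDP instead of GTP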
Hck-Nef inh = inhibitors of Nef-activated human Hck kinase, primary screen, biochemical, Z-Lyte FRET, 384-well, Hck-YEEI; Recombinant Hck-YEEI plus Nef, Z-Lyte FRET kinase assay; inhibition, % at 20 µM; actives 0.68% (n = 220,000); AID 463187, 2010;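 active = Hck-Nef kinase inhibition above about 50%, limit read from the data; inactive = inhibition below that limit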;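 note: 0% = DMSO with Hck plus Nef and 100% = Hck alone without Nef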
Target sequence (P08631 whole entry, looked up): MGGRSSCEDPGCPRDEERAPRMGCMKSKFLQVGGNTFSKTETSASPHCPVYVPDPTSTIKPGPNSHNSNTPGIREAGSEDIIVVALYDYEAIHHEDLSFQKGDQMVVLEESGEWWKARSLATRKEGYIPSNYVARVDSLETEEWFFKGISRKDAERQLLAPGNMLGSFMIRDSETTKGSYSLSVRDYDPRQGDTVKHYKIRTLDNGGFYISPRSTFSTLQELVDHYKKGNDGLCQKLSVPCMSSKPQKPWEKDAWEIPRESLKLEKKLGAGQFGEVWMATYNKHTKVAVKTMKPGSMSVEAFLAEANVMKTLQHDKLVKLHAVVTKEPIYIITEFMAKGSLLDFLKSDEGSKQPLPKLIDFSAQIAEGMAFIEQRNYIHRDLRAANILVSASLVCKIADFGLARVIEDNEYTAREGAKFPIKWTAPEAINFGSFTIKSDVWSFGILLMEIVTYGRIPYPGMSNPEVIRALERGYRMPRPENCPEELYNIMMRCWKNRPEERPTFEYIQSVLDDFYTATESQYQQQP
Runt-SMMHC FRET = inhibitors of RUNX1 Runt–CBFb-SMMHC binding, primary screen, biochemical, FRET, Cerulean-Runt, Venus-CBFb-SMMHC, uHTS | Runt-related transcription factor 1 (Homo sapiens) + Core-binding factor subunit beta … | Cerulean-Runt/Venus-CBFb-SMMHC FRET ratio 530/480, 1 h | inhibition, % at 20 µM | actives 0.74% (n = 220,000);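 active = mean inhibition across duplicate retests at 20 µM reaching about 50%, limit read from the data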;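 note: 0% = DMSO wells and 100% = wells with excess untagged CBFb-SMMHC; inhibitors lower the FRET ratio by blocking Runt binding to CBFb-SMMHC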
Numbers without * were called inactive; ? = inconclusive; · = no result shown. This is a sample that favours compounds with a hit; in the whole collection about 1.9% have one here.

SMILES | Runt-CBFb FRET | RanGTP-Impb inh | Hck-Nef inh | Runt-SMMHC FRET
COc1ccccc1NC(=O)c1cc2ccccc2o/c1=N\O | 47.6 | -1.9 | · | 62.1*
O=c1oc2ccc3ccccc3c2cc1-c1nnc(-c2cccs2)o1 | 18.7 | 113.5* | 0.5 | 58.5*
Cc1csc(NC(=O)c2cc(=O)[nH]c3ccccc23)n1 | 30.3 | 4.1 | 12.1 | 68.8*
COc1ccccc1NC(=O)c1cc2ccc(O)cc2o/c1=N\O | 95.2* | 134.8* | 5.9 | 81.2*
Cc1cc(-c2nc3cccnc3s2)ccc1NS(=O)(=O)c1ccc2c(c1)OCCO2 | 102.0* | 70.5* | 70.5* | 119.0*
Cc1cc(C)c(C#N)c(SC(F)F)n1 | 0.1 | 98.1* | -1.5 | -1.1
Cc1ccc(NC(=O)CCc2c(C)nc3ncnn3c2C)nc1 | -3.3 | 2.1 | 2.6 | 0.5
O=C(CSc1nc2ccccc2[nH]1)NCCN1CCCCC1 | -1.3 | -2.2 | 2.2 | -5.0
CCCCCn1c(=N)c(S(=O)(=O)c2ccc(Cl)cc2)cc2c(=O)n3cccc(C)c3nc21 | · | 67.3* | · | ·
CCCC(C)NC(=O)c1cc(C(=O)OC)cc([N+](=O)[O-])c1 (stereo unspecified) | -2.1 | 0.3 | -1.5 | 1.8
CCOC(=O)C1=C(CSc2nc(C)cc(C)c2C#N)OC(N)=C(C#N)C1c1ccccc1 (stereo unspecified) | 22.8 | ? | 0.7 | 28.6
Cc1ncc(CO)c(/C=N/NC(=O)c2cc3c(s2)CCCC3)c1O | 31.9 | 49.8* | -79.9 | 91.9*
Cc1cccc(N(C)S(=O)(=O)c2nnc(NC(=O)c3ccco3)s2)c1 | · | 175.8* | · | ·
CSc1nsc(/C=C/Nc2ccc(C)c(C)c2)c1C#N | -0.7 | 33.1* | 23.1 | -6.7
CCCCNS(=O)(=O)c1ccc2nc(-c3cccs3)cc(C(=O)NCC(OC)OC)c2c1 | -5.0 | -1.9 | 4.1 | 2.1
O=C(CCC(=O)N(CC(=O)NC1CCCC1)Cc1cccs1)Nc1nccs1 | -1.7 | -1.4 | 17.9 | -0.5
Cc1ncoc1C(=O)N1CCc2c([nH]c3ccccc23)C1C1CCCCC1 (stereo unspecified) | -7.6 | ? | -6.8 | 6.2
COc1ccc2c(CC(=O)N[C@@H](Cc3ccccc3)C(=O)O)cc(=O)oc2c1 | · | -0.3 | · | ·
CC(C)CC(NS(=O)(=O)c1ccc2c(c1)oc(=O)n2C)C(=O)NCc1cccnc1 (stereo unspecified) | 1.6 | 2.7 | 2.6 | -1.9
CCCCc1cc(=O)oc2c(CN3CCN(C)CC3)c(O)ccc12 | · | 5.9 | · | ·
O=c1oc2c(CN3CCOCC3)c(O)c(Cl)cc2c2c1CCCC2 | 104.6* | 85.3* | 79.7* | 41.9
O=C(O)c1cc2ccc3ccccc3c2oc1=O | 27.7 | ? | 8.9 | 96.9*
COc1cc(/C=C(\C#N)c2nc(-c3cc4ccccc4oc3=O)cs2)ccc1O | -24.1 | -5.0 | -1.3 | -42.3
CCOc1ccc(CCNC(=O)CN2C(=O)NC3(CCCC3)C2=O)cc1OCC | · | 4.5 | · | ·
O=c1cc(N2CCc3ccccc3C2)[nH]c(=O)n1Cc1ccc(F)cc1 | 1.7 | 80.1* | -0.5 | 16.1
SMILES | Runt-CBFb FRET | RanGTP-Impb inh | Hck-Nef inh | Runt-SMMHC FRET
N#C/C(=C\c1ccccc1O)C(=O)Nc1ccccn1 | · | -1.5 | · | ·
Cc1ccc2nc3c(cc(C(=O)NCC4CCCO4)c(=N)n3C3CCCC3)c(=O)n2c1 (stereo unspecified) | · | 193.9* | · | ·
CCOC(=O)c1cc2c(=O)n3ccccc3nc2n(Cc2ccco2)c1=NC(=O)c1ccccc1OCC | 73.5* | 0.6 | 20.2 | 87.5*
COC(=O)/C(C#N)=C/c1c(N2CCN(C)CC2)nc2ccccn2c1=O | · | 107.4* | · | ·
CCC1=[N+](CC(=O)c2ccc(C)cc2)CCn2c(C)ccc21 | -3.5 | 44.4* | 1.7 | -14.6
Cc1nc2nc(-c3ccccc3)cn2nc1C | 45.6 | 111.3* | -0.2 | 60.5*
CCOC(=O)c1cc2c(ccn2C)n1Cc1ccccc1Cl | 37.9 | -0.3 | 3.4 | 16.7
CCOC(=O)N1CCC(NC(=O)c2cc3cc4cc(OC)ccc4nc3o2)CC1 | -4.5 | 21.0* | 2.3 | 2.3
CCNc1nc(C)c(CN(C(C)=O)c2ccccc2)nc1C#N | 32.1 | 4.4 | 23.0 | 91.2*
Nc1nonc1C(=O)N/N=C/c1ccc(-c2ccc(Cl)c(C(=O)O)c2)o1 | 6.0 | -0.8 | -34.2 | 0.1
CC1CC(C)(C)NC(=S)N1CCCC(=O)NCCc1ccc(Cl)cc1 (stereo unspecified) | 0.1 | -2.4 | 19.5 | -0.9
COc1cc2ncnc(NCCc3ccccc3)c2cc1OC | 1.3 | 1.0 | 58.9* | -4.8
CCOC(=O)C1=C(CSc2nc3c(cc2C#N)CN(C)CC3)OC(N)=C(C#N)C1c1ccncc1 (stereo unspecified) | 50.0 | 20.8* | 6.0 | 73.7*
O=Nc1ccc(NOC(=O)c2ccccc2)cc1 | 2.7 | -0.1 | 7.7 | 5.8
CCOC(=O)c1c(OCC)[nH]c2ccc(O)cc12 | 1.0 | 3.6 | -12.4 | 0.7
CCCn1c(=NC(C)=O)c(C#N)cc2c(=O)n3cccc(C)c3nc21 | · | · | 56.5* | ·
N=c1c(C(=O)NCC2CCCO2)cc2c(=O)n3ccccc3nc2n1C1CCCCC1 (stereo unspecified) | · | 12.2 | · | ·
O=C(C1=C(O)C(=O)N(CCN2CCOCC2)C1c1ccccn1)c1cccs1 (stereo unspecified) | 12.5 | 25.6* | 1.4 | 12.9
CC(C)(C)C(=O)CN1C(=O)NC2(CCCc3ccccc32)C1=O (stereo unspecified) | · | 1.9 | · | ·
O=c1cc(N2CCc3ccccc3C2)[nH]c(=O)n1-c1ccc(Br)cc1 | 2.1 | 123.9* | -0.2 | 4.4
Cc1ccc(/C=N/Nc2ccc(C(=O)O)cc2)o1 | 1.4 | 8.0 | 21.7 | -0.5
COc1ccc(OC)c(-c2nc3cc4ccccc4cc3nc2-c2ccccc2)c1 | -53.5 | -2.1 | 3.2 | -149.5
Cc1ccccc1NC(=S)C1=C(O)c2sccc2N(C)S1(=O)=O | 28.9 | 89.2* | -19.3 | 50.4*
CCc1c(-c2ccccc2)nc2nc(C)c(C)nn12 | -0.2 | 49.8* | 8.9 | -3.9
N#CC1=C(N)C(C#N)(C#N)[C@H](c2cccnc2)[C@H]2CN(C(=O)OCc3ccccc3)CC=C12 | 12.9 | 12.5 | 10.8 | 7.2

Assay outcomes as filed in PubChem.
